In ChEMBL document CHEMBL1158957, “Scopadulciol, an inhibitor of gastric H+, K(+)-ATPase from Scoparia dulcis, and its structure-activity relationships” (J Nat Prod, 1991):
“And” between values parts separate entries of the source, which are not always exact repeats. Equal values may be shown once.

Assays:
Sus scrofa [1] = species on record: Sus scrofa; assay: Inhibition of H+/K+ ATPase in pig stomach at 1 uM; type: tissue-based
Method in brief: (§1)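 Enzyme from hog fundic mucosa: vesicles were isolated by differential and sucrose/Ficoll gradient centrifugation, lyophilized, resuspended in water, kept at -80° and used within 2–3 weeks. The 1 ml assay held 10 µg vesicle protein, 3 mM MgSO₄, 3 mM ATP and 40 mM Tris/HCl pH 7.4, ±15 mM KCl. Inorganic phosphate was the read-out, and H⁺,K⁺-ATPase activity was taken as the K⁺-dependent difference.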

Sus scrofa [2] = species on record: Sus scrofa; assay: Inhibition of H+/K+ ATPase in pig stomach at 10 uM; type: tissue-based; method in brief: as §1
Sus scrofa [3] = species on record: Sus scrofa; assay: Inhibition of H+/K+ ATPase in pig stomach at 100 uM; type: tissue-based; method in brief: as §1
[4] = Inhibition of H+/K+ ATPase in pig stomach; type: tissue-based, Sus scrofa; method in brief: as §1

Row | inhibition (Sus scrofa [1]) | inhibition (Sus scrofa [2]) | inhibition (Sus scrofa [3]) | IC50 [4] [nM] | Compound
1 | -2% | 5% | 22% | – | COC(=O)[C@]1(C)CCC[C@@]2(C)[C@H]1[C@H](O)C[C@H]1C[C@H](O)[C@@]3(C)CC[C@]12C3
2 | – | – | 8% | – | C[C@]12CC[C@]3(C1)[C@@H](C[C@@H](O)[C@H]1[C@](C)(C(=O)O)CCC[C@@]13C)C[C@@H]2O
3 | 12% | 59% | 64% | – | COC(=O)[C@]1(C)CCC[C@@]2(C)[C@H]1[C@H](OC(=O)c1ccccc1)C[C@H]1C[C@@H](O)[C@@]3(C)CC[C@]12C3
4 | – | – | 24% | – | C[C@]12CC[C@]3(C1)[C@H](CC2=O)C[C@@H](OC(=O)c1ccccc1)[C@H]1[C@@](CO)(C(=O)O)CCC[C@@]13C
5 | 24% | 67% | 75% | – | COC(=O)[C@]1(C)CCC[C@@]2(C)[C@H]1[C@H](OC(=O)c1ccccc1)C[C@H]1C/C(=N\O)[C@@]3(C)CC[C@]12C3
6 | – | -3% | 7% | – | C[C@]12CC[C@]3(C1)[C@@H](C[C@@H](O)[C@H]1[C@](C)(CO)CCC[C@@]13C)C[C@H]2O
7 | 11% | 26% | 80% | – | C[C@]12CC[C@]3(C1)[C@H](C/C2=N\O)C[C@@H](OC(=O)c1ccccc1)[C@H]1[C@](C)(C(=O)O)CCC[C@@]13C
8 | 10% | 64% | 68% | – | COC(=O)[C@]1(C)CCC[C@@]2(C)[C@H]1[C@H](OC(=O)c1ccccc1)C[C@H]1C[C@H](O)[C@@]3(C)CC[C@]12C3
9 | -2% | 33% | 62% | – | CC(=O)OC[C@]1(C)CCC[C@@]2(C)[C@H]1[C@H](O)C[C@H]1C[C@@H](OC(C)=O)[C@@]3(C)CC[C@]12C3
10 | 36% | 74% | 81% | 3000 | COC(=O)[C@]1(C)CCC[C@@]2(C)[C@H]1[C@H](OC(=O)c1ccccc1)C[C@H]1CC(=O)[C@@]3(C)CC[C@]12C3
11 | -1% | 21% | 45% | – | C[C@@]12CC[C@]3(C1)[C@H](CC2=O)C[C@@H](OC(=O)c1ccccc1)[C@H]1[C@](C)(CO)CCC[C@@]13C
12 | 49% | 61% | 62% | – | COC(=O)[C@]1(C)CCC[C@@]2(C)[C@H]1[C@H](OC(=O)c1ccccc1)C[C@H]1C[C@H](OC(C)=O)[C@@]3(C)CC[C@]12C3
13 | – | – | 24% | – | C[C@]12CC[C@]3(C1)[C@@H](C[C@@H](O)[C@H]1[C@](C)(CO)CCC[C@@]13C)C[C@@H]2O
14 | 13% | 18% | 57% | – | CC(=O)OC[C@]1(C)CCC[C@@]2(C)[C@H]1[C@H](OC(C)=O)C[C@H]1C[C@H](OC(C)=O)[C@@]3(C)CC[C@]12C3
15 | 1% | 7% | 33% | – | CC(=O)O[C@@H]1C[C@H]2CC(=O)[C@@]3(C)CC[C@@]2(C3)[C@@]2(C)CCC[C@@](C)(C(=O)O)[C@H]12
16 | 5% | 40% | 79% | – | CC(=O)OC[C@]1(C)CCC[C@@]2(C)[C@H]1[C@H](O)C[C@H]1C[C@H](OC(C)=O)[C@@]3(C)CC[C@]12C3
17 | -4% | 3% | 30% | – | C[C@]12CC[C@]3(C1)[C@H](C[C@H]2O)C[C@@H](OC(=O)c1ccccc1)[C@H]1[C@](C)(C(=O)O)CCC[C@@]13C
18 | 35% | 58% | 61% | 3000 | COC(=O)[C@]1(C)CCC[C@@]2(C)[C@H]1[C@H](OC(=O)c1ccccc1)C[C@H]1C[C@@H](OC(C)=O)[C@@]3(C)CC[C@]12C3
19 | 7% and -0% | 21% and 14% | 62% and 64% | – | C[C@]12CC[C@]3(C1)[C@H](CC2=O)C[C@@H](OC(=O)c1ccccc1)[C@H]1[C@](C)(C(=O)O)CCC[C@@]13C
20 | 2% | 13% | 21% | – | CC(=O)O[C@H]1C[C@@H]2C[C@@H](O)[C@H]3[C@](C)(C(=O)O)CCC[C@]3(C)[C@]23CC[C@@]1(C)C3
21 | -5% | 4% | 52% | – | COC(=O)[C@]1(C)CCC[C@@]2(C)[C@H]1[C@H](O)C[C@H]1CC(=O)[C@@]3(C)CC[C@]12C3
22 | -1% | 1% | 12% | – | C[C@]12CC[C@]3(C1)[C@@H](CC(=O)[C@H]1[C@](C)(C(=O)O)CCC[C@@]13C)CC2=O
23 | 1% | 12% | 72% | – | C[C@]12CC[C@]3(C1)[C@@H](C[C@@H](OC(=O)c1ccccc1)[C@H]1[C@](C)(C(=O)O)CCC[C@@]13C)C[C@@H]2O
24 | 40% | 71% | 72% | – | CC(=O)OC[C@]1(C)CCC[C@@]2(C)[C@H]1[C@H](OC(=O)c1ccccc1)C[C@H]1CC(=O)[C@@]3(C)CC[C@]12C3
25 | 7% | 38% | 98% | – | CC(=O)O[C@@H]1C[C@@H]2C[C@@H](OC(=O)c3ccccc3)[C@H]3[C@](C)(C(=O)O)CCC[C@]3(C)[C@]23CC[C@@]1(C)C3
26 | 3% | 21% | 94% | – | CC(=O)O[C@H]1C[C@@H]2C[C@@H](OC(=O)c3ccccc3)[C@H]3[C@](C)(C(=O)O)CCC[C@]3(C)[C@]23CC[C@@]1(C)C3
